48 compounds from PubChem BioAssay AID623961 (The Scripps Research Institute Molecular Screening Center, 2012) can be followed below.

The structures appear in SMILES notation. Values joined by “and” are separate entries in the source; they are usually repeats but may differ in a detail not shown here. Identical values can stand only once. Active and inactive are the calls of the source.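 The calls were made as follows: active = mean cell viability below 80%; inactive = the rest.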

For this assay, the system named is Huh-7.5 Rluc-replicon viability, CellTiter-Glo ATP, 72 h. The assay can be described thus: cytotoxicity in HCV replicon hepatoma cells, late-stage follow-up, cytotoxicity control for HCV NS3 helicase inhibitor project, cell-based, luminescence (AID 623961). The conditions noted are these: at 10 µM; stronger effect = lower value. The essentials:
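Assay system: Huh-7.5 cells with HCV RLuc replicon. Times: cell attachment 4-5 h, compound exposure 72 h at 37 °C, 5% CO2. Signal: ATP luminescence after 30 min lysis at 23 °C. Buffer or medium: growth medium, replaced before viability reagent. Compound: 10 µM single concentration, 0.5% DMSO.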
Background: A replicon is a self-replicating genome or part of one, used to study replication in cells.
Turning to `Cc1ccc2nc(-c3ccc4nc(-c5ccc(NC(=O)c6ccc(N(C)C)cc6)cc5)sc4c3)sc2c1S(=O)(=O)O`, the viability was 94% (inactive). As to `Cc1ccc2nc(-c3ccc4nc(-c5ccc(NC(=O)c6ccccc6)cc5)sc4c3)sc2c1S(=O)(=O)O`, the viability is 88% (inactive). With `Cc1ccc2nc(-c3ccc4nc(-c5ccc(N(C)C(=O)c6ccc7ccccc7c6)cc5)sc4c3)sc2c1S(=O)(=O)O`, the viability is 101% (inactive). For the compound `Cc1ccc2nc(-c3ccc4nc(-c5ccc(NC(=O)c6cc(C(F)(F)F)cc(C(F)(F)F)c6)cc5)sc4c3)sc2c1S(=O)(=O)O`, the viability was 122% (inactive). For the compound `Cc1ccc2nc(-c3ccc(NC(=O)c4ccc(NC(=O)c5ccc(C(F)(F)F)cc5)cc4)cc3)sc2c1S(=O)(=O)O`, the viability is 97% (inactive). `Cc1ccc2nc(-c3ccc4nc(-c5ccc(NCc6ccccc6)cc5)sc4c3)sc2c1S(=O)(=O)O`: the viability is 109% (inactive). On to `Cc1ccc2nc(-c3ccc4nc(-c5ccc(NC(=S)Nc6ccccc6)cc5)sc4c3)sc2c1S(=O)(=O)O`, for which the viability was 98% (inactive). With `Cc1ccc2nc(-c3ccc4nc(-c5ccc(NC(=O)c6ccc(NC(=O)OCC7c8ccccc8-c8ccccc87)cc6)cc5)sc4c3)sc2c1S(=O)(=O)O`, the viability is 92% (inactive). In the case of `COC(=O)c1ccc(C(=O)Nc2ccc(-c3nc4ccc(-c5nc6ccc(C)c(S(=O)(=O)O)c6s5)cc4s3)cc2)cc1`, the viability is 101% (inactive).

For the compound `Cc1ccc2nc(-c3ccc(NC(=O)c4ccc(C(F)(F)F)cc4)cc3)sc2c1S(=O)(=O)O`, the viability was 102% (inactive).

`Cc1ccc2nc(-c3ccc4nc(-c5ccc6nc(-c7ccc(N)cc7)sc6c5)sc4c3)sc2c1S(=O)(=O)O` (tested in a mixture with another compound): the viability was 98% (inactive).

As to `Cc1ccc2nc(-c3ccc(NC(=O)c4ccc(NC(=O)c5ccc(N)cc5)cc4)cc3)sc2c1S(=O)(=O)O`, the viability is 112% (inactive). To `Cc1ccc2nc(-c3ccc4nc(-c5ccc(NC(=O)Nc6ccc(C(F)(F)F)cc6)cc5)sc4c3)sc2c1S(=O)(=O)O` belongs 99% (inactive); to `Cc1ccc2nc(-c3ccc4nc(-c5ccc6nc(-c7ccc(N)cc7)sc6c5)sc4c3)sc2c1S(=O)(=O)O`, 91% (inactive).

On to `Cc1ccc2nc(-c3ccc(NC(=O)c4ccc(NC(=S)Nc5ccccc5)cc4)cc3)sc2c1S(=O)(=O)O`, for which the viability was 106% (inactive). Take `O=C(Nc1nc2ccc(Br)cc2s1)c1ccc2ncsc2c1`: the viability was 89% (inactive). As to `Cc1ccc2nc(-c3ccc4nc(-c5ccc(N)cc5)sc4c3)sc2c1S(=O)(=O)O`, the viability is 85% (inactive) and 105% (inactive) and 95% (inactive).

For the compound `O=C(CCCCCCC(=O)Nc1ccc(-c2nc3ccccc3[nH]2)cc1)Nc1ccc(-c2nc3ccccc3[nH]2)cc1`, the viability was 31%. The result for `Cc1ccc2nc(-c3ccc(NC(=S)Nc4ccccc4Br)cc3)sc2c1` reads 39%; that for `Cc1cc2sc(-c3ccc(N)cc3)nc2cc1S(=O)(=O)O`, 88% (inactive); that for `Cc1ccc(NC(=O)Nc2ccc(-c3nc4ccc(-c5nc6ccc(C)c(S(=O)(=O)O)c6s5)cc4s3)cc2)cc1`, 93% (inactive). With `NS(=O)(=O)c1ccc2nc(NC(=O)c3ccc4ncsc4c3)sc2c1`, the viability was 94% (inactive). In the case of `Cc1ccc2nc(-c3ccc4nc(-c5ccc(NC(=O)c6cc(F)cc(C(F)(F)F)c6)cc5)sc4c3)sc2c1S(=O)(=O)O`, the viability was 113% (inactive). To `Cc1ccc2nc(-c3ccc4nc(-c5ccc(NC(=O)c6ccc(C(C)(C)C)cc6)cc5)sc4c3)sc2c1S(=O)(=O)O` belongs 87% (inactive); to `Cc1ccc2nc(-c3ccc4nc(-c5ccc(NC(=O)c6ccc(N)cc6)cc5)sc4c3)sc2c1S(=O)(=O)O`, 93% (inactive).

Turning to `Cc1ccc2nc(-c3ccc4nc(-c5ccc(NC(=O)c6c(F)cccc6C(F)(F)F)cc5)sc4c3)sc2c1S(=O)(=O)O`, the viability was 122% (inactive). As to `Cc1ccc2nc(-c3ccc4nc(-c5ccc(NC(=O)c6cccc(C(F)(F)F)c6)cc5)sc4c3)sc2c1S(=O)(=O)O`, the viability is 121% (inactive). As to `Cc1ccc2nc(-c3ccc(NC(=O)c4ccc(NC(=O)Nc5ccccc5)cc4)cc3)sc2c1S(=O)(=O)O`, the viability is 113% (inactive). Take `Cc1ccc2nc(-c3ccc4nc(-c5ccc(NC(=O)c6ccc(F)cc6)cc5)sc4c3)sc2c1S(=O)(=O)O`: the viability was 94% (inactive). On to `Cc1cc(C(O)(c2ccc(Nc3ccccc3)cc2)c2ccc(Nc3ccc(S(=O)(=O)O)cc3)cc2)ccc1N` (stereo not drawn), for which the viability was 73%. Consider `Cc1ccc2nc(-c3ccc4nc(-c5ccc(NC(=O)c6cccc7ccccc67)cc5)sc4c3)sc2c1S(=O)(=O)O`, for which the viability was 103% (inactive).

Consider `Cc1ccc2nc(-c3ccc4nc(-c5ccc(NC(=O)c6ccc(Cl)cc6)cc5)sc4c3)sc2c1S(=O)(=O)O`, for which the viability is 84% (inactive).

Regarding `Cc1ccc2nc(-c3ccc4nc(-c5ccc(NC(=O)c6cc(F)ccc6C(F)(F)F)cc5)sc4c3)sc2c1S(=O)(=O)O`, the viability is 118% (inactive). The result for `Cc1ccc2nc(-c3ccc4nc(-c5ccc(NC(=O)c6cccc(C(F)(F)F)c6F)cc5)sc4c3)sc2c1S(=O)(=O)O` reads 122% (inactive); that for `Cc1ccc2nc(-c3ccc4nc(-c5ccc(NC(=O)c6ccc(C(F)(F)F)c(F)c6)cc5)sc4c3)sc2c1S(=O)(=O)O`, 129% (inactive). `Cc1ccc2nc(-c3ccc4nc(-c5ccc(NC(=O)c6cccc(Cl)c6)cc5)sc4c3)sc2c1S(=O)(=O)O`: the viability was 112% (inactive). To `Cc1ccc2nc(-c3ccc(NC(=O)c4ccc(NC(=O)c5ccccc5)cc4)cc3)sc2c1S(=O)(=O)O` belongs 115% (inactive); to `CS(=O)(=O)c1ccc2nc(NC(=O)c3ccc4ncsc4c3)sc2c1`, 41%; to `Cc1ccc2nc(-c3ccc4nc(-c5ccc(NC(=O)c6ccc7nc(-c8ccc(NC(=O)OCC9c%10ccccc%10-c%10ccccc%109)cc8)sc7c6)cc5)sc4c3)sc2c1S(=O)(=O)O`, 90% (inactive) and 95% (inactive). For `Cc1cc2sc(-c3ccc4nc(-c5ccc(N)cc5)sc4c3)nc2cc1S(=O)(=O)O`, the viability is 87% (inactive). The result for `Cc1ccc2nc(-c3ccc4nc(-c5ccc(NC(=O)c6ccc(C(F)(F)F)cc6)cc5)sc4c3)sc2c1S(=O)(=O)O` reads 90% (inactive); that for `CCOc1ccc2nc(NC(=O)c3ccc4ncsc4c3)sc2c1`, 3%. To `Cc1ccc2nc(-c3ccc(N)cc3)sc2c1S(=O)(=O)O` belongs 104% (inactive); to `Cc1ccc2nc(-c3ccc4nc(-c5ccc(NS(=O)(=O)c6ccc(C(F)(F)F)cc6)cc5)sc4c3)sc2c1S(=O)(=O)O`, 101% (inactive).

In the case of `COc1ccc2sc(NC(=O)c3ccc4ncsc4c3)nc2c1`, the viability was 50%. Consider `CN1CCN(Cc2cc(CN3CCN(C)CC3)c(O)c(=O)c(CN3CCN(C)CC3)c2)CC1`, for which the viability was 69%.

For `CCOc1ccc2c(NNC(=O)c3cnccn3)c3c(nc2c1)CCCC3`, the viability was 31%. `Cc1ccc2nc(-c3ccc(NC(=O)c4ccc(NC(=O)c5ccc(NC(=O)OCC6c7ccccc7-c7ccccc76)cc5)cc4)cc3)sc2c1S(=O)(=O)O`: the viability is 113% (inactive).

Broadly, the viability is a read-out of living cells in per cent, often relative to untreated cells.
